In ChEMBL document CHEMBL2034893, “Selective inhibition of human type-5 17β-hydroxysteroid dehydrogenase (AKR1C3) by baccharin, a component of Brazilian propolis” (J Nat Prod, 2012):
One block for each compound: values may come before it. Activity calls are given as the source filed them. The calls are words filed in the database; no cut-off is given here.

Experiments:
[1] = target: T1, Aldo-keto reductase family 1 member C3 (Homo sapiens, UniProt P42330); test: Inhibition of human recombinant AKR1C3 expressed in Escherichia coli JM109 cells using S-tetralol as substrate at 100 uM by fluorometry
[2] = target: T2, Aldo-keto reductase family 1 member C1 (Homo sapiens, UniProt Q04828); test: Inhibition of AKR1C1-mediated progesterone reduction in human A549 cells at 0.2 to 5 uM incubated for 2 hrs prior to substrate addition measured after 6 hrs by LC/MS analysis; type: cell-based
How it was run: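 A549 cells were grown in DMEM with 10% FBS at 37 °C under 5% CO2. They were pretreated 2 h with inhibitor in serum-free medium, then given 30 μM progesterone for 6 h. Medium steroids were extracted twice with ethyl acetate. Progesterone and 20α-hydroxyprogesterone were quantified by LC/MS (chiral column, total-ion monitoring). Percent inhibition of reduction is the mean of two independent experiments.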

[3] = target: T1, Aldo-keto reductase family 1 member C3; test: Competitive inhibition of human recombinant AKR1C3 expressed in Escherichia coli JM109 cells using S-tetralol as substrate by fluorometry
How it was run: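 Recombinant enzymes (wild-type or mutant) were expressed in E. coli JM109 and purified to homogeneity. Activity was NADP+-linked S-tetralol oxidation at 25 °C in 0.1 M potassium phosphate, pH 7.4, with saturating 0.25 mM NADP+ and five S-tetralol levels (0.33−2 mM). NADPH fluorescence was read at ex 340/em 455 nm. Ki is the mean ± SD of at least three determinations.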

[4] = target: T1, Aldo-keto reductase family 1 member C3; test: Noncompetitive inhibition of human recombinant AKR1C3 expressed in Escherichia coli JM109 cells using S-tetralol as substrate by fluorometry in presence of NADP+
[5] = target: T1, Aldo-keto reductase family 1 member C3; test: Inhibition of human recombinant AKR1C3 expressed in Escherichia coli JM109 cells using S-tetralol as substrate by fluorometry
PC-3 [6] = test: Growth inhibition of human PC3 cells at 50 uM after 72 hrs by MTT assay relative to untreated control; type: functional; details: PC-3, 72 h, read-out: GI
PC-3 [7] = test: Growth inhibition of human PC3 cells overexpressing AKR1C3 at 50 uM after 72 hrs by MTT assay relative to untreated control; type: functional; details: PC-3, 72 h, read-out: GI
[8] = target: Aldo-keto reductase family 1 member C2 (Homo sapiens, UniProt P52895); test: Inhibition of human recombinant AKR1C2 expressed in Escherichia coli using S-tetralol as substrate by fluorometry
[9] = target: T2, Aldo-keto reductase family 1 member C1; test: Inhibition of human recombinant GST-tagged AKR1C1 expressed in Escherichia coli using S-tetralol as substrate by fluorometry
How it was run: (§1)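 Purified recombinant enzyme was assayed at 25 °C in 0.1 M potassium phosphate, pH 7.4, with 0.25 mM NADP+ and S-tetralol (0.1 mM for AKR1C1, 1 mM for AKR1C4). The rate of NADPH fluorescence increase was read at ex 340/em 455 nm. IC50 is the mean ± SD of at least three determinations.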

[10] = target: Aldo-keto reductase family 1 member C4 (Homo sapiens, UniProt P17516); test: Inhibition of human recombinant GST-tagged AKR1C4 expressed in Escherichia coli using S-tetralol as substrate by fluorometry; how it was run: as §1
[11] = target: T1, Aldo-keto reductase family 1 member C3; test: Inhibition of human AKR1C3 using S-(+)-1,2,3,4-tetrahydro-1-naphthol as substrate
How it was run: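 Recombinant human AKR1C3, purified to homogeneity. NADP+-linked S-tetralol oxidation at 25 °C in 0.1 M potassium phosphate pH 7.4 with 0.25 mM NADP+ and 1 mM S-tetralol. Rate followed by NADPH fluorescence (excitation 340 nm, emission 455 nm). IC50 given as mean ± SD of at least three determinations.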

T2 sequence (Q04828 whole entry): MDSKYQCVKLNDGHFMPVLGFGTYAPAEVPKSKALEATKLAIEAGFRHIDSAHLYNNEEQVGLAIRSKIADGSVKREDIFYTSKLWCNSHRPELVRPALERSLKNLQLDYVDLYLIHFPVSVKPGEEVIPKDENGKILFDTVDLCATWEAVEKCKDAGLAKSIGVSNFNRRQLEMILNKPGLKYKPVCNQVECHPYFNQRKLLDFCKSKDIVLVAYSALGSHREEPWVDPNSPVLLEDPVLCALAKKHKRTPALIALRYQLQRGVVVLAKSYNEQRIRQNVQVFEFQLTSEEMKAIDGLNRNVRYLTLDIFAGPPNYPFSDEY
T1 sequence (P42330 whole entry): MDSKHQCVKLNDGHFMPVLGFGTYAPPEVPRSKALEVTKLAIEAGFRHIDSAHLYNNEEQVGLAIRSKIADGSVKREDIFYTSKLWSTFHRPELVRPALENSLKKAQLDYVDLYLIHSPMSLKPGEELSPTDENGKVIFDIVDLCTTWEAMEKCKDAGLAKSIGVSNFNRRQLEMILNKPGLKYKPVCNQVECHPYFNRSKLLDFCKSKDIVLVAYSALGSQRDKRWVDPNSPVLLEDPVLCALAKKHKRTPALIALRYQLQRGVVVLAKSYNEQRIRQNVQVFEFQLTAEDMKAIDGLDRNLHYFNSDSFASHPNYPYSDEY
Sequence of Aldo-keto reductase family 1 member C4 (P17516 whole entry): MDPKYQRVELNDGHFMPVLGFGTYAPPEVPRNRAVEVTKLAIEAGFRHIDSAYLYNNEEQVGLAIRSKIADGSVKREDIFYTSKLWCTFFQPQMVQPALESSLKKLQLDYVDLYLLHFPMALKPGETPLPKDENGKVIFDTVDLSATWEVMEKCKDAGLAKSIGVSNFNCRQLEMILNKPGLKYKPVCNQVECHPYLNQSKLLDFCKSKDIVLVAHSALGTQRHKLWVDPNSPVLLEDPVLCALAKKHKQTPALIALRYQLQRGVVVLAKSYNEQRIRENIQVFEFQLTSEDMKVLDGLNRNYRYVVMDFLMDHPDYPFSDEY
Sequence of Aldo-keto reductase family 1 member C2 (P52895 whole entry): as the sequence (Q04828 whole entry) above, with T38V, R47H, L54V, C87S, V151M, R170H, Q172L counted along it

inhibition [1]: 36%
Structure (SMILES): O=C(O)/C=C/c1ccc(O)c(O)c1

inhibition [1]: 22%
Structure (SMILES): O=C(O)/C=C/c1ccc(O)cc1

inhibition [2]: Active
Structure (SMILES): O=C(O)c1cc(-c2ccccc2)cc(Br)c1O

Ki [3]: 0.68 µM
Ki [4]: 0.68 µM
IC50 [5]: 1 µM
Structure (SMILES): CC(C)=CCc1cc(/C=C/C(=O)O)cc(CC=C(C)C)c1O [ARTEPILLIN]

Structure (SMILES): CC(C)=CCc1cc(/C=C/C(=O)O)ccc1OC(=O)CCc1ccccc1 [BACCHARIN]
inhibition of growth at 50 µM (PC-3 [6]): 35%
inhibition of growth at 50 µM (PC-3 [7]): 43%

IC50 [8]: 6 µM
IC50 [5]: 1.7 µM
IC50 [9]: 13 µM
IC50 [10]: 2.3 µM
Structure (SMILES): O=C(/C=C/c1ccc(O)c(O)c1)OCCc1ccccc1 [CAFFEIC ACID PHENETHYL ESTER]

IC50 [8]: 75 µM
IC50 [9]: 130 µM
IC50 [10]: 54 µM
Structure (SMILES): COc1ccc2c(c1)c(CC(=O)O)c(C)n2C(=O)c1ccc(Cl)cc1 [INDOMETHACIN]

Ki [11]: 0.008 µM
Structure (SMILES): Cc1c(Cl)cccc1Nc1ccccc1C(=O)O [TOLFENAMIC ACID]
